{
  "source": "ChEMBL document CHEMBL3576840",
  "about": "“Helical Antimicrobial Sulfono-γ-AApeptides” (J Med Chem, 2015)",
  "key": {"[1]": {"system": "Staphylococcus aureus", "assay": "Antimicrobial activity against methicillin-resistant Staphylococcus aureus ATCC 33592 after 16 hrs", "type": "functional", "settings": "ATCC 33592, 16 h"}, "[2]": {"system": "Staphylococcus epidermidis", "assay": "Antimicrobial activity against methicillin-resistant Staphylococcus epidermidis RP62A after 16 hrs", "type": "functional"}, "[3]": {"system": "Enterococcus faecalis", "assay": "Antimicrobial activity against Enterococcus faecalis ATCC 700802 after 16 hrs", "type": "functional", "settings": "ATCC 700802, 16 h", "procedure,_shortened": "(§1)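 Broth microdilution: overnight cultures were reinoculated at 1:100, grown to mid-log phase, and diluted to 1 × 10^6 CFU/mL. Cells were mixed 1:1 with serial dilutions […] and incubated 16 h at 37 °C, then read at 600 nm. MIC is the lowest concentration with no growth. Repeated multiple times, in duplicate.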"}, "[4]": {"system": "Pseudomonas aeruginosa", "assay": "Antimicrobial activity against Pseudomonas aeruginosa ATCC 27853 after 16 hrs", "type": "functional", "settings": "ATCC 27853, 16 h", "procedure,_shortened": "as §1"}, "[5]": {"system": "Escherichia", "assay": "Antimicrobial activity against Escherichia ATCC 25922 after 16 hrs", "type": "functional", "settings": "ATCC 25922, 16 h", "procedure,_shortened": "as §1"}, "[6]": {"assay": "Induction of hemolysis in human RBCs incubated for 1 hr", "type": "cell-based, Erythrocyte", "settings": "red blood cells", "procedure,_shortened": "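Fresh K2EDTA human RBCs were washed in PBS until the supernatant was clear and diluted to a 5% v/v suspension. This was mixed with equal volumes of compound dilutions for 1 h at 37 °C, centrifuged, and supernatant absorbance read at 360 nm. Hemolysis was normalized between PBS (0%) and 2% Triton X-100 (100%) controls. At least three repeats, in duplicate.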"}, "[7]": {"system": "Staphylococcus aureus", "assay": "Induction of membrane disruption in methicillin-resistant Staphylococcus aureus ATCC 33592 at 10 ug/ml incubated for 2 hrs by DAPI and propidium iodide staining based fluorescence microscopy", "type": "functional, organism-based", "procedure,_shortened": "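Mid-log bacteria treated with compound (10 μg/mL) at 37 °C for 2 h, pelleted, washed, stained with PI (5 μg/mL) then DAPI (10 μg/mL) for 15 min on ice; untreated cells as control; imaged by fluorescence microscopy under 100× oil immersion; PI uptake taken as membrane damage; three repeats.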"}, "[8]": {"system": "Escherichia", "assay": "Induction of membrane disruption in Escherichia ATCC 25922 at 10 ug/ml incubated for 2 hrs by DAPI and propidium iodide staining based fluorescence microscopy", "type": "functional, organism-based", "procedure,_shortened": "(§2)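 Mid-log bacteria were incubated with 10 μg/mL compound for 2 h at 37 °C, pelleted at 5000 g and washed. Staining used PI (5 μg/mL) then DAPI (10 μg/mL), 15 min on ice. Imaged by fluorescence microscopy with a 100× oil objective; untreated bacteria served as controls.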"}, "[9]": {"system": "Escherichia", "assay": "Induction of cell aggregation of Escherichia ATCC 25922 at 10 ug/ml incubated for 2 hrs by DAPI and propidium iodide staining based fluorescence microscopy", "type": "functional, organism-based", "procedure,_shortened": "as §2"}, "[10]": {"system": "Staphylococcus aureus", "assay": "Bactericidal activity against methicillin-resistant Staphylococcus aureus ATCC 33592 at 12.5 to 50 ug/ml measured after 30 mins by colony count based time-kill assay", "type": "functional, organism-based", "procedure,_shortened": "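Time-kill: MRSA grown to mid-log in TSB, diluted to 10^6 CFU/mL, exposed to compound at several multiples of MIC for 10 min, 30 min, 1 h and 2 h; samples diluted 10^2–10^4-fold, plated on TSB agar, colonies counted after overnight 37 °C; viability plotted against time; three repeats.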"}, "[11]": {"system": "Escherichia", "assay": "Bactericidal activity against Escherichia ATCC 25922 at 25 and 50 ug/ml measured after 1 hr by colony count based time-kill assay", "type": "functional, organism-based", "procedure,_shortened": "(§3)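 Time-kill: MRSA and E. coli were grown to mid-log phase in TSB and diluted to 10^6 CFU/mL. Suspensions were exposed to several compound concentrations for 10 min, 30 min, 1 h and 2 h. Samples were diluted 10^2–10^4-fold, plated on TSB agar and incubated overnight at 37 °C. Colonies were counted and plotted against exposure time. Three repeats.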"}, "[12]": {"system": "Escherichia", "assay": "Bactericidal activity against Escherichia ATCC 25922 assessed as reduction bacterial colony count at 25 ug/ml measured after 10 mins to 2 hrs by colony count based time-kill assay", "type": "functional", "procedure,_shortened": "as §3"}, "[13]": {"assay": "Stability in presence of 0.1 mg/ml pronase in 100 mM pH 7.8 ammonium bicarbonate buffer at 37 degC assessed as compound degradation after 18 hrs by HPLC method", "type": "physicochemical", "settings": "pH 7.8, 18 h", "procedure,_shortened": "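Compound or control peptide AcVQIVYK (1 mg/mL) was incubated 18 h at 37 °C with Pronase in ammonium bicarbonate. Mixtures were dried by speed-vac at 60 °C, redissolved in water and run on analytical RP-HPLC: 5–100% acetonitrile/0.1% TFA gradient over 40 min at 1 mL/min.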"}, "[14]": {"system": "N2a", "assay": "Cytotoxicity against mouse N2a cells assessed as cell viability after 36 hrs by MTT assay"}},
  "note": "The source made the active and inactive calls. No cut-off for these calls is given here. Residues, ends and D or L forms follow the SMILES beside them.",
  "data": [
    {"smiles": "NCCCC[C@@H](CN(CC(N)=O)S(=O)(=O)CCN)NC(=O)CN(C[C@H](Cc1ccccc1)NC(=O)CN(C[C@H](Cc1ccccc1)NC(=O)CN(C[C@H](Cc1ccccc1)NC(=O)CN(C[C@H](CCCCN)NC(=O)CN(C[C@H](Cc1ccccc1)NC(=O)CN(C[C@H](Cc1ccccc1)NC(=O)CN(C[C@@H](N)Cc1ccccc1)S(=O)(=O)Cc1ccccc1)S(=O)(=O)CCN)S(=O)(=O)Cc1ccccc1)S(=O)(=O)CCN)S(=O)(=O)Cc1ccccc1)S(=O)(=O)CCN)S(=O)(=O)Cc1ccccc1", "values": [
      {"measurement": "MIC", "setting": "[1]", "value": 2, "unit": "µg/mL"},
      {"measurement": "MIC", "setting": "[2]", "value": 2, "unit": "µg/mL"},
      {"measurement": "MIC", "setting": "[3]", "value": 2, "unit": "µg/mL"},
      {"measurement": "MIC", "setting": "[4]", "value": 4, "unit": "µg/mL"},
      {"measurement": "MIC", "setting": "[5]", "value": 4, "unit": "µg/mL"},
      {"measurement": "HC50 at 1 h", "setting": "[6]", "value": 100, "unit": "µg/mL"},
      {"measurement": "Activity", "setting": "[7]", "value": "Active"},
      {"measurement": "Activity", "setting": "[8]", "value": "Active"},
      {"measurement": "Activity", "setting": "[9]", "value": "Active"},
      {"measurement": "Activity", "setting": "[10]", "value": "Active"},
      {"measurement": "Activity", "setting": "[11]", "value": "Active"},
      {"measurement": "Activity", "setting": "[12]", "value": 1, "unit": "×10⁵ CFU/ml"},
      {"measurement": "Stability", "setting": "[13]", "value": "Stable"},
      {"measurement": "EC50", "setting": "[14]", "value": 120, "unit": "µg/mL"}
    ]},
    {"smiles": "CC[C@H](C)[C@H](NC(=O)[C@H](CCC(N)=O)NC(=O)[C@@H](NC(C)=O)C(C)C)C(=O)N[C@H](C(=O)N[C@@H](Cc1ccc(O)cc1)C(=O)N[C@@H](CCCCN)C(=O)O)C(C)C", "note": "(Ac-VQIVYK-OH)", "values": [
      {"measurement": "Stability", "setting": "[13]", "value": "Unstable"}
    ]},
    {"smiles": "CC(=O)N[C@@H](CCCCN)CN(CC(=O)N[C@@H](Cc1ccccc1)CN(CC(=O)N[C@@H](CCCCN)CN(CC(=O)N[C@@H](Cc1ccccc1)CN(CC(=O)N[C@@H](CCCCN)CN(CC(=O)N[C@@H](Cc1ccccc1)CN(CC(=O)N[C@@H](CCCCN)CN(CC(=O)N[C@@H](Cc1ccccc1)CN(CC(N)=O)S(=O)(=O)Cc1ccccc1)S(=O)(=O)CCN)S(=O)(=O)Cc1ccccc1)S(=O)(=O)CCN)S(=O)(=O)Cc1ccccc1)S(=O)(=O)CCN)S(=O)(=O)Cc1ccccc1)S(=O)(=O)CCN", "values": [
      {"measurement": "MIC", "setting": "[1]", "value": 12, "unit": "µg/mL"},
      {"measurement": "MIC", "setting": "[2]", "value": 4, "unit": "µg/mL"},
      {"measurement": "MIC", "setting": "[3]", "value": 6, "unit": "µg/mL"},
      {"measurement": "MIC", "setting": "[4]", "value": "> 50", "unit": "µg/mL"},
      {"measurement": "MIC", "setting": "[5]", "value": 6, "unit": "µg/mL"},
      {"measurement": "HC50 at 1 h", "setting": "[6]", "value": 150, "unit": "µg/mL"}
    ]},
    {"smiles": "CC(=O)N[C@@H](Cc1ccccc1)CN(CC(=O)N[C@@H](Cc1ccccc1)CN(CC(=O)N[C@@H](Cc1ccccc1)CN(CC(=O)N[C@@H](CCCCN)CN(CC(=O)N[C@@H](Cc1ccccc1)CN(CC(=O)N[C@@H](Cc1ccccc1)CN(CC(=O)N[C@@H](Cc1ccccc1)CN(CC(=O)N[C@@H](CCCCN)CN(CC(N)=O)S(=O)(=O)CCN)S(=O)(=O)Cc1ccccc1)S(=O)(=O)CCN)S(=O)(=O)Cc1ccccc1)S(=O)(=O)CCN)S(=O)(=O)Cc1ccccc1)S(=O)(=O)CCN)S(=O)(=O)Cc1ccccc1", "values": [
      {"measurement": "MIC", "setting": "[1]", "value": 4, "unit": "µg/mL"},
      {"measurement": "MIC", "setting": "[2]", "value": 2, "unit": "µg/mL"},
      {"measurement": "MIC", "setting": "[3]", "value": 2, "unit": "µg/mL"},
      {"measurement": "MIC", "setting": "[4]", "value": 6, "unit": "µg/mL"},
      {"measurement": "MIC", "setting": "[5]", "value": 4, "unit": "µg/mL"},
      {"measurement": "HC50 at 1 h", "setting": "[6]", "value": 75, "unit": "µg/mL"},
      {"measurement": "EC50", "setting": "[14]", "value": 80, "unit": "µg/mL"}
    ]}
  ]
}
